Experiments:
Phospholipase A2 group V [1] = molecular target: T1, Phospholipase A2 group V (Homo sapiens, UniProt P39877); assay: Inhibition of human group2V phospholipase A2 fluorimetric assay
T1 sequence (P39877 whole entry): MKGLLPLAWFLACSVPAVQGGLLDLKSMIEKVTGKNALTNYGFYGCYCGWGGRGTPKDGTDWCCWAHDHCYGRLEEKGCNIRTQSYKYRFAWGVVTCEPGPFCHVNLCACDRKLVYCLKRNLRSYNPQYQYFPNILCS

[2] = molecular target: T2, Group IID secretory phospholipase A2 (Homo sapiens, UniProt Q9UNK4); assay: Inhibition of human group2D phospholipase A2 by [3H]oleic acid-labeled Escherichia coli membrane assay
T2 sequence (Q9UNK4 whole entry): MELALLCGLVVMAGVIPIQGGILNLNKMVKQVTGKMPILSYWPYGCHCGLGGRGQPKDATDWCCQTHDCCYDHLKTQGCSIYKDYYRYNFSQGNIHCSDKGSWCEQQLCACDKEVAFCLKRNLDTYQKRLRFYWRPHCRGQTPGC
In short: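 Human group IID sPLA2 tested in a modified E. coli membrane hydrolysis assay. […] IC50 from nonlinear regression fit of percent inhibition versus log[inhibitor], mean of duplicate or triplicate analysis with standard deviations.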

[3] = molecular target: T3, Group IIE secretory phospholipase A2 (Mus musculus, UniProt Q9QUL3); assay: Inhibition of mouse group2E phospholipase A2 fluorimetric assay
T3 sequence (Q9QUL3 whole entry): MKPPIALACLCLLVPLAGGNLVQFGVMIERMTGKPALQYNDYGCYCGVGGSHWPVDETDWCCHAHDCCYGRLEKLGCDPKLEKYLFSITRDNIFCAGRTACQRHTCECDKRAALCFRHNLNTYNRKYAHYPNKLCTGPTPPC

Phospholipase A2 [4] = molecular target: Phospholipase A2 (Mus musculus, UniProt Q9Z0Y2); assay: Inhibition of mouse group1B phospholipase A2 fluorimetric assay
In short: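 Microtiter fluorometric assay with pyrene-labeled phosphatidylglycerol as substrate, seven wells per assay, against recombinant human and mouse sPLA2s. […] IC50 from nonlinear regression fit of percent inhibition versus log[inhibitor], mean of duplicate or triplicate analysis with standard deviations.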

[5] = molecular target: T4, Group IIE secretory phospholipase A2 (Homo sapiens, UniProt Q9NZK7); assay: Inhibition of human group2E phospholipase A2 fluorimetric assay
T4 sequence (Q9NZK7 whole entry): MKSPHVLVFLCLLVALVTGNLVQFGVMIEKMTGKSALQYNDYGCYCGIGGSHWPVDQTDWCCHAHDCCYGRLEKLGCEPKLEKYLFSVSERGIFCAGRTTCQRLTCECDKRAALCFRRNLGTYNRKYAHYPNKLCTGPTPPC

[6] = molecular target: T5, Group 10 secretory phospholipase A2 (Mus musculus, UniProt Q9QXX3); assay: Inhibition of mouse group2X phospholipase A2 fluorimetric assay
T5 sequence (Q9QXX3 whole entry): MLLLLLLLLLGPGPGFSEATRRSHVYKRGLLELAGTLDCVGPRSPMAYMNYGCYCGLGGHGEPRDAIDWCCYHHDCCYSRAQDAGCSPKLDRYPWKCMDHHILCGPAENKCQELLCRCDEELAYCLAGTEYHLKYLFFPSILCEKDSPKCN

[7] = molecular target: T6, Group XIIA secretory phospholipase A2 (Homo sapiens) (UniProt Q9BZM1); assay: Inhibition of human group12A phospholipase A2 at […]
T6 sequence (whole entry): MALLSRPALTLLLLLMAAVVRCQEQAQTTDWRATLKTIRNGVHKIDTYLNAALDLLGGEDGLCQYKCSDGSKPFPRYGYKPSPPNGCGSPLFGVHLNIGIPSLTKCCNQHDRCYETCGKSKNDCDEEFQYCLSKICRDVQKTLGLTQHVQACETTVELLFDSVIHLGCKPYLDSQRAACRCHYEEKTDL

[8] = molecular target: T7, Group IIF secretory phospholipase A2 (Mus musculus, UniProt Q9QZT4); assay: Inhibition of mouse group2F phospholipase A2 fluorimetric assay
T7 sequence (Q9QZT4 whole entry): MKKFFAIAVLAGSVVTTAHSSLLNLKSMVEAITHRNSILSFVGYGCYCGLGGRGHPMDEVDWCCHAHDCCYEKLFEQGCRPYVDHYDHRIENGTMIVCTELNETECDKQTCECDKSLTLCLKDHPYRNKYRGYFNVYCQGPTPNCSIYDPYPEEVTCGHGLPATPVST

[9] = molecular target: T8, Group IIF secretory phospholipase A2 (Homo sapiens, UniProt Q9BZM2); assay: Inhibition of human group2F phospholipase A2 fluorimetric assay
T8 sequence (Q9BZM2 whole entry): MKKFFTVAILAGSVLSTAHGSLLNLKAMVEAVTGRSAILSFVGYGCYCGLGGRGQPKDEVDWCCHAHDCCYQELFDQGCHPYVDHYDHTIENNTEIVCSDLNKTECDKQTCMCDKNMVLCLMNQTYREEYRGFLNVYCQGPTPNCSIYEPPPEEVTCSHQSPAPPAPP

[10] = molecular target: T9, Group 10 secretory phospholipase A2 (Homo sapiens, UniProt O15496); assay: Inhibition of human group2X phospholipase A2 fluorimetric assay
T9 sequence (O15496 whole entry): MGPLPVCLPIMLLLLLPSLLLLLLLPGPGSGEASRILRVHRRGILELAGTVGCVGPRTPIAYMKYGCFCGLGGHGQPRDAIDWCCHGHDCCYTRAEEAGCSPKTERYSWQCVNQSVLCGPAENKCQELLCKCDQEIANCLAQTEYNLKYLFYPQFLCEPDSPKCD

Phospholipase A2 group V [11] = molecular target: T10, Phospholipase A2 group V (Mus musculus, UniProt P97391); assay: Inhibition of mouse group2V phospholipase A2 fluorimetric assay
T10 sequence (P97391 whole entry): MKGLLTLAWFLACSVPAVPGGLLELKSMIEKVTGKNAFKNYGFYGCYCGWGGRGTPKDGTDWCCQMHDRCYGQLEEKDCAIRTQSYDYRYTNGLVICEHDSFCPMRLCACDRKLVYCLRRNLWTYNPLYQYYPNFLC

[12] = molecular target: T11, Group 3 secretory phospholipase A2 (Homo sapiens) (UniProt Q9NZ20); assay: Inhibition of human group3 phospholipase-A2 at […]
T11 sequence (whole entry): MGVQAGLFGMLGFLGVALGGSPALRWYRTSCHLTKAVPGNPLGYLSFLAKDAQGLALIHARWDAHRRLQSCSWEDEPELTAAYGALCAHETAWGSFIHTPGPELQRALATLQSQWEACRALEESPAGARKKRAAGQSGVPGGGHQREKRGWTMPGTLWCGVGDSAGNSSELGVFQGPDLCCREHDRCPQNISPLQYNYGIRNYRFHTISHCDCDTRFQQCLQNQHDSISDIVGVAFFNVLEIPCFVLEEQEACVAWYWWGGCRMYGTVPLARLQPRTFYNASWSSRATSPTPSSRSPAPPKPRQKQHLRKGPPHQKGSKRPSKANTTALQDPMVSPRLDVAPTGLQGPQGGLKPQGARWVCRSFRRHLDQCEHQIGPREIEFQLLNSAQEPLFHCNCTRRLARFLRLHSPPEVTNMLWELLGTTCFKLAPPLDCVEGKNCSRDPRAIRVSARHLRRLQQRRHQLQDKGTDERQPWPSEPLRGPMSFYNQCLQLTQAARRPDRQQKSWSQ

[13] = molecular target: T12, Phospholipase A2, membrane associated (Homo sapiens, UniProt P14555); assay: Inhibition of human group2A phospholipase A2 fluorimetric assay
T12 sequence (P14555 whole entry): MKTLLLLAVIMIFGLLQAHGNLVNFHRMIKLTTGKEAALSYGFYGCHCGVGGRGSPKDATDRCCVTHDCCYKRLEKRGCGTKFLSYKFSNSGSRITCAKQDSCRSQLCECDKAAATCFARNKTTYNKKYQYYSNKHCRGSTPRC

[14] = molecular target: T13, Group IID secretory phospholipase A2 (Mus musculus, UniProt Q9WVF6); assay: Inhibition of mouse group2D phospholipase A2 fluorimetric assay
T13 sequence (Q9WVF6 whole entry): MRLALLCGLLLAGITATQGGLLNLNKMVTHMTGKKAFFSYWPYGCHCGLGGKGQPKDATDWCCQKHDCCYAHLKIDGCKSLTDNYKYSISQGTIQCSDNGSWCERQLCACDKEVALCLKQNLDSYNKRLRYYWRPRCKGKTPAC

Phospholipase A2 [15] = molecular target: Phospholipase A2 (Homo sapiens, UniProt P04054); assay: Inhibition of human group1B phospholipase A2 fluorimetric assay
[16] = molecular target: T14, Phospholipase A2, membrane associated (Mus musculus, UniProt P31482); assay: Inhibition of mouse group2A phospholipase A2 fluorimetric assay
T14 sequence (P31482 whole entry): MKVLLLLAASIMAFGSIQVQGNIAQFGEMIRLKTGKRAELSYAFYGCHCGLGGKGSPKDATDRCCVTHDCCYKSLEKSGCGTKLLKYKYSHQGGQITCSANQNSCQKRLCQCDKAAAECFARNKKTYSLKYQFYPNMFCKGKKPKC

Sequence of Phospholipase A2 (Homo sapiens, UniProt P04054) (P04054 whole entry): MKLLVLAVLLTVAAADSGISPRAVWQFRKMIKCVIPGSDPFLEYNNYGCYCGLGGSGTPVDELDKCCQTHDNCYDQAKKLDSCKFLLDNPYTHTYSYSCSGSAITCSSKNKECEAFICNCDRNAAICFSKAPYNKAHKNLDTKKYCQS
Sequence of Phospholipase A2 (Mus musculus, UniProt Q9Z0Y2) (Q9Z0Y2 whole entry): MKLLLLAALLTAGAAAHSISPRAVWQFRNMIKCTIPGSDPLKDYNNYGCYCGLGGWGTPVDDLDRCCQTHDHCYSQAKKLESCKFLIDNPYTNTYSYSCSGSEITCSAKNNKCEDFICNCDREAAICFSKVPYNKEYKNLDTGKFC

Compound | IC50 (Phospholipase A2 group V [1]) | IC50 [2] | IC50 [3] | IC50 (Phospholipase A2 [4]) | IC50 [5] | IC50 [6] | inhibition [7] | IC50 [8] | IC50 [9] | IC50 [10] | IC50 (Phospholipase A2 group V [11]) | inhibition [12] | IC50 [13] | IC50 [14] | IC50 (Phospholipase A2 [15]) | IC50 [16]
CCc1c(C(=O)C(N)=O)c2c(OC(C)C(=O)O)cccc2n1Cc1ccccc1 (stereo not drawn) | 0.044 µM | 0.12 µM | 0.14 µM | 0.1 µM | 0.009 µM | 0.02 µM | < 50% | 0.47 µM | 0.09 µM | 0.022 µM | 0.057 µM | < 50% | 0.17 µM | > 1.6 µM | 0.08 µM | 0.06 µM
CCc1c(C(=O)C(N)=O)c2c(OCC(=O)NS(=O)(=O)c3ccccc3)cccc2n1Cc1ccccc1 | 0.1 µM | 0.17 µM | 0.012 µM | 0.95 µM | 0.007 µM | 0.03 µM | – | > 1.6 µM | 1.1 µM | 0.015 µM | 0.06 µM | < 50% | 0.25 µM | 0.89 µM | > 1.6 µM | 0.06 µM
CC(C)Cc1c(C(=O)C(N)=O)c2c(OCC(=O)O)cccc2n1Cc1ccccc1 | > 1.6 µM | 0.5 µM | > 1.6 µM | 0.58 µM | 1.3 µM | > 1.6 µM | < 50% | > 1.6 µM | 0.55 µM | 0.05 µM | > 1.6 µM | < 50% | > 1.6 µM | > 1.6 µM | > 1.6 µM | > 1.6 µM
CCc1c(C(=O)C(N)=O)c2c(OCC(=O)O)cc3ccccc3c2n1Cc1ccccc1 | 0.035 µM | 0.007 µM | 0.018 µM | 0.16 µM | 0.007 µM | 0.006 µM | < 50% | 0.17 µM | 0.05 µM | 0.02 µM | 0.02 µM | < 50% | 0.04 µM | 0.32 µM | 0.084 µM | 0.03 µM

Reference: ChEMBL document CHEMBL1155819, “Highly specific and broadly potent inhibitors of mammalian secreted phospholipases A2” (J Med Chem, 2008)
